Laboratory results from ChEMBL document CHEMBL1150836, “Bioactive constituents of the roots of Cynanchum atratum” (2001).
Values after ≈ are worked out from the molar mass of the structure shown.

How the values were obtained:
RAW264.7 [1] = test: Antiinflammatory activity in LPS-stimulated mouse RAW264.7 cells assessed as inhibition of TNFalpha formation at 30 uM pretreated 1 hr before LPS challenge measured after 24 hrs by enzyme immunoassay; format: functional
Procedure, shortened: (§1)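 RAW 264.7 cells, 2 × 10⁵ per well in DMEM with 5% FCS and penicillin/streptomycin, adhered overnight. Pretreated 1 h at 37 °C with drug (0.5% DMSO vehicle; dexamethasone reference), then LPS (E. coli 0111:B4) 1 μg/mL for 24 h. TNF-α in the collected medium, stored at −70 °C, quantified by EIA kit.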

N9 [2] = test: Antiinflammatory activity in LPS/IFN-gamma-stimulated mouse N9 cells assessed as inhibition of TNFalpha formation at 30 uM pretreated 1 hr before LPS/IFNgamma challenge measured after 24 hrs by enzyme immunoassay
[3] = Cytotoxicity against mouse 212 cells after 6 days by MTT assay; format: functional; conditions: 144 h, read-out: ED50 (the source's name)
Procedure, shortened: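 Ha-ras-transformed NIH/3T3 line (212), kept in MEM alpha with 10% calf serum and antibiotics. Assay medium had 10 mM HEPES pH 7.3. (1–3) × 10³ cells seeded, attached 6 h, then exposed to a range of drug concentrations for 6 days at 37 °C. MTT 4 h, DMSO solubilisation, A550.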

RAW264.7 [4] = test: Antiinflammatory activity in LPS-stimulated mouse RAW264.7 cells assessed as inhibition of TNFalpha formation at 10 uM pretreated 1 hr before LPS challenge measured after 24 hrs by enzyme immunoassay; format: functional; procedure, shortened: as §1
N9 [5] = test: Antiinflammatory activity in LPS/IFN-gamma-stimulated mouse N9 cells assessed as inhibition of TNFalpha formation at 10 uM pretreated 1 hr before LPS/IFNgamma challenge measured after 24 hrs by enzyme immunoassay
T-24 = test: Cytotoxicity against human T24 cells after 6 days by MTT assay; format: functional; conditions: T-24, 144 h, read-out: ED50 (the source's name)
Procedure, shortened: (§2)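 Cells grown in DMEM with 10% FBS, 2 mM glutamine and penicillin/streptomycin. (1–3) × 10³ cells seeded per well, attached 6 h, then given fresh medium with 10 mM HEPES pH 7.3 and a range of drug concentrations at 37 °C, CO₂, for 6 days. MTT (1 mg/mL in PBS) added for 4 h, formazan dissolved in DMSO, absorbance read at 550 nm.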

Ca-Ski = test: Cytotoxicity against human CaSki cells after 6 days by MTT assay; format: functional; conditions: 144 h, read-out: ED50 (the source's name); procedure, shortened: as §2
SiHa = test: Cytotoxicity against human SiHa cells after 6 days by MTT assay; format: functional; conditions: 144 h, read-out: ED50 (the source's name); procedure, shortened: as §2
HT-3 = test: Cytotoxicity against human HT3 cells after 6 days by MTT assay; format: functional; conditions: HT-3, 144 h, read-out: ED50 (the source's name); procedure, shortened: as §2
[6] = Cytotoxicity against human PLC/PRF/5 cells after 6 days by MTT assay; format: functional; conditions: PLC-PRF-5, 144 h, read-out: ED50 (the source's name); procedure, shortened: as §2

| Compound | inhibition at 30 µM (RAW264.7 [1]) [%] | inhibition at 30 µM (N9 [2]) [%] | EC50 [3] [µg/mL] | inhibition at 10 µM (RAW264.7 [4]) [%] | inhibition at 10 µM (N9 [5]) [%] | also measured |
| --- | --- | --- | --- | --- | --- | --- |
| CC(=O)c1ccc(O)c(O)c1 | -29.2 | -21.5 |  |  |  |  |
| CO[C@@H]1[C@@H](O)[C@H](O[C@H]2CC[C@@]3(C)C(=CC[C@@H]4C(=O)O[C@@H]5CO[C@]6(C)OC=C(CC[C@@H]43)[C@H]56)C2)O[C@H](C)[C@H]1O[C@H]1C[C@H](OC)[C@@H](O[C@H]2C[C@H](OC)[C@H](O)[C@@H](C)O2)[C@H](C)O1 | 33.7 | 30.9 | 0.96 (≈ 1.19 µM) |  |  |  |
| CO[C@@H]1[C@@H](O)[C@H](O[C@H]2CC[C@@]3(C)C(=CC[C@@H]4C(=O)O[C@@H]5CO[C@]6(C)OC=C(CC[C@@H]43)[C@H]56)C2)O[C@H](C)[C@H]1O |  |  |  | 29.5 | 3.2 |  |
| COc1cc(C(C)=O)ccc1O [APOCYNIN] | -19.8 | -22.6 |  |  |  |  |
| CO[C@@H]1[C@@H](O)[C@H](O[C@H]2CC[C@@]3(C)C(=CC[C@@H]4C(=O)O[C@@H]5CO[C@]6(C)OC(=O)/C(=C/C[C@@H]43)[C@H]56)C2)O[C@H](C)[C@H]1O[C@H]1C[C@H](OC)[C@@H](O[C@H]2C[C@H](OC)[C@H](O)[C@@H](C)O2)[C@H](C)O1 [ATRATOGLAUCOSIDE B] |  |  | > 4 |  |  | EC50 (T-24): > 4 µg/mL; EC50 (Ca-Ski): > 4 µg/mL; EC50 (SiHa): > 4 µg/mL; EC50 (HT-3): > 4 µg/mL; EC50 [6]: > 4 µg/mL |
| C[C@@H]1C[C@H]2[C@@H]3CCC4=CC(=O)C=C[C@]4(C)[C@@]3(F)[C@@H](O)C[C@]2(C)[C@@]1(O)C(=O)CO [DEXAMETHASONE] |  |  |  | 49.9 | 82 |  |
